High-throughput results as filed in PubChem.
Compounds with a hit are over-represented: about 1.1% of the library has one in this group of screens.
T cell modulator = T cell immune modulators affecting CD8 T cell-vesicle binding; 2C CD8+ T cell-vesicle binding, flow cytometry; hits give low values; response (vesicle binding), % at 7 µM; actives 0.068% (n = 330,000);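 active means response, share of CD8 T cells binding vesicles, and their 90th percentile fluorescence all below set limits, cut at about 80% in these data, passing the limit was not always enough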;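 further: values below 100% mean blocked vesicle binding to the CD8+ T cells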
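Assay system – 2C mouse CD8+ T cells · Also added – QL9-loaded Drosophila micro-vesicles · Timing – Cell–vesicle co-incubation 1.5 h at 37 °C, staining 20 min on ice · Signal – flow cytometry of vesicle-bound cells · Measure – percent CD8+ FL2 mean versus row control · Controls – Peptide-free naked vesicles (low) and QL9 vesicles with 0.7% DMSO vehicle (high)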
procasp7 counter = counter-screen for procaspase-3 activators: activators of human procaspase-7 | recombinant procaspase-7, Ac-DEVD-pNA absorbance 405 nm; D23A/D198A/D206A triple mutant, cannot self-cleave; scale: DMSO 0, 5 µM enzyme 100 | AID 463210 | actives 0.093% (n = 330,000) | P55210 | activation, % at 8.5 µM;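 active means percent activation above the screen-wide mean plus 3 SD, cut at about 25% in these data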
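Replicates: singlicate. Assay system: Procaspase-7 triple mutant (PC-7 D3A). Signal: 405 nm absorbance of p-nitroaniline. Times: 1 h preincubation, 2 h reaction. Buffer or medium: Zinc-free HEPES pH 7.4 with 300 mM NaCl, 0.01% Triton X-100. Also added: DEVD-pNA substrate. Benchmarks: DMSO wells as 0%, DMSO with 5 µM added PC-7 as 100%.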
CaV13 FRET inh = Primary screen for inhibitors of IQ motif and Ca2+-dependent inactivation inhibitor domain binding in CACNA1D, Förster resonance energy transfer in living cells, … | HEK cells, CFP/YFP FRET ICDI-IQ, plate reader, 10 min; percent FRET-ratio fall versus neutral wells | inhibition, % at 12.3 µM | actives 0.098% (n = 340,000);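 active means mean replicate inhibition of at least 30% and at least 1% of replicates passing that level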
aDG glyco act = increases alpha dystroglycan glycosylation | Pro5-aDG cells, alpha-DG glycosylation AlphaScreen (IIH6); 0% Pro5, 100% B10-LARGE cell signal | activation, % at 10 µM | actives 0.22% (n = 360,000);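 active means activation of at least 8% versus controls, or a plate z-score of at least 8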;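 further: Pro5 are CHO cells carrying HIG-tagged alpha-DG that lacks glycosylation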
GRK2 aptamer HTS = human GRK2 inhibition via aptamer displacement. actives 0.59% (n = 330,000). inhibition of aptamer binding, % at 10 µM. bead flow cytometry, FAM-aptamer displacement from GRK2;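 active means inhibition of aptamer binding above 40%, roughly 3 SD of noise, on plates passing a quality check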;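 further: median bead fluorescence of bound FAM aptamer so fluorescent compounds give negative values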
Target sequence (P25098 whole entry, looked up): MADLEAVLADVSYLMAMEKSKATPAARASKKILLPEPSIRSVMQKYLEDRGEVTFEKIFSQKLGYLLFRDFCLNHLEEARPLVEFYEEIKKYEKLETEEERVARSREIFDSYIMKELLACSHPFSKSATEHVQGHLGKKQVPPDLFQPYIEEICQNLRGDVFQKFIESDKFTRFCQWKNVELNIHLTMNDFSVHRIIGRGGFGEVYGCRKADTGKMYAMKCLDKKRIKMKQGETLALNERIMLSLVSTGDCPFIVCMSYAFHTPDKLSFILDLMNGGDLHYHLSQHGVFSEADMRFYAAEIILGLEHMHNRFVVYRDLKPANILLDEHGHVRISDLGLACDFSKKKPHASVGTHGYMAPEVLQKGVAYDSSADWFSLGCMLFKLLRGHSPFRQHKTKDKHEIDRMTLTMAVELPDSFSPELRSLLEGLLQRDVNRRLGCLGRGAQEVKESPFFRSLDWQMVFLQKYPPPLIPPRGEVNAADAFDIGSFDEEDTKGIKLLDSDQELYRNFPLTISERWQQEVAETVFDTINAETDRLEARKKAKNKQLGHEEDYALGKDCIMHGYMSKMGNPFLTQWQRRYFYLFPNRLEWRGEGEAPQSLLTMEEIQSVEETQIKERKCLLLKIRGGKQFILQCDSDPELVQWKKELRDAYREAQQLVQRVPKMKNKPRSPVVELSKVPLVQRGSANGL
proCasp3 act = procaspase-3 (human) activation. P42574. recombinant procaspase-3 D3A, Ac-DEVD-pNA absorbance 405 nm. activation, % at 8.5 µM. actives 0.11% (n = 330,000). AID 463141;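 active means activation above the mean of all tested compounds plus 3 SD, cut at about 21% in these data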
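Evaluation: percent activation relative to control range; Material: Procaspase-3 D3A mutant, all three cleavage aspartates alanine; Compound: single dose, 8.5 µM nominal compound, 0.8% DMSO; Replication: one well per compound; Signal: absorbance at 405 nm, 0 and 120 min; Schedule: 1 h preincubation plus 2 h reaction at 25 °C.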
GRK2 inh confirm = human GRK2 inhibition confirmation, cherry pick 1; actives 4% (n = 2,000); bead-bound GRK2, FAM-aptamer displacement, flow cytometry; shares compounds with GRK2 aptamer HTS; AID 504451; aptamer displacement, % at 10 µM;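 active means aptamer displacement above 40%, near three times the noise of non-fluorescent compounds, on plates passing quality checks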;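 further: negative values mostly reflect intrinsic compound fluorescence rather than true enhancement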
Aptamer quench 1 = quenches fluorescent RNA aptamer, GRK2 hit artifact; shares compounds with GRK2 aptamer HTS; Fluorescent RNA aptamer beads, quenching, flow cytometry; hits give high values; fluorescence change (kMESF span), kMESF (test concentration not listed); 110 tested, under 10 active; AID 504521;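 active means compounds whose bead fluorescence drops by more than 37 kMESF across the dose range, marking them as dye quenchers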
Aptamer quench SP = counter-screen for GRK2 aptamer inhibitors: fluorescent aptamer quenchers. Carboxyfluorescein RNA aptamer on beads, flow cytometry quenching; hits give low values. shares compounds with GRK2 aptamer HTS. 2,000 tested, under 10 active. fluorescence response (% of DMSO), % at 10 µM;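 active means compounds that quench the bead-bound fluorescent RNA probe, cutting fluorescence to under half of the solvent control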;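 further: counterscreen run without GRK2 so only probe quenching by compound is measured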
GRK2 CP2 = confirmation of human GRK2 inhibitors binding RNA aptamer site; shares compounds with GRK2 aptamer HTS; bead-bound GRK2, FAM-aptamer displacement, flow cytometry; inhibition of aptamer binding, % at 10 µM; 360 tested, under 10 active; AID 504782;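 active means inhibition of aptamer binding above 40%, about triple the noise seen with nonglowing compounds, on plates passing quality control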;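 further: negative values mostly come from compounds that fluoresce themselves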
FAM quench CP2 = quenches fluorescent RNA aptamer, GRK2 hit artifact. shares compounds with GRK2 aptamer HTS. carboxyfluorescein RNA aptamer beads, flow cytometry quenching; hits give low values. fluorescence response vs DMSO, % at 10 µM. 360 tested, under 10 active;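 active means response vs DMSO under 50%, meaning signal dropped by over half, treated as fluorescence quencher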;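 further: labelled aptamer on streptavidin beads without GRK2 as a quench counter-screen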
Hits are given with their value; - = inactive; . = not tested or not shown.

SMILES	T cell modulator	procasp7 counter	CaV13 FRET inh	aDG glyco act	GRK2 aptamer HTS	proCasp3 act	GRK2 inh confirm	Aptamer quench SP	others
Nc1[nH]c(C(=O)c2ccc(Br)cc2)c(-c2cccc3ccccc23)c1C(=O)NCCc1c[nH]c2ccccc12	.	.	-	.	.	.	.	.
CN1Cc2sc(N)c(C#N)c2CC1(C)C	-	-	-	-	52	-	-	-
O=S(=O)(Nc1cc(Sc2cccc3cccnc23)c(O)c2ccccc12)c1ccc(F)cc1	-	-	-	.	42	-	-	-
Cc1cccc(N(CC(=O)NC2CCCC2)C(=O)CNC(=O)c2ccco2)c1C	-	-	-	-	-	-	.	.
Cc1ccccc1C(=O)Nc1cccc(-c2ccc(N3CCOCC3)nn2)c1	-	-	-	-	-	-	-	-
CSc1ccc(CN2CCN(S(=O)(=O)Cc3ccccc3)CC2)cc1	-	-	-	-	55	-	.	.	GRK2 CP2=-;FAM quench CP2=-
CC(=O)Nc1ccc(S(=O)(=O)NCCC(=O)OCC(=O)c2cc(C)ccc2C)cc1	.	.	-	-	.	.	.	.
O=C(NCc1ccc2c(c1)OCO2)c1cc2ncc(Br)cn2n1	-	-	-	-	-	-	-	-
CN(C(=O)c1cccc(NC(=O)Cc2ccc(NC(=O)C3CCCN(C(=O)c4ccccc4)C3)cc2)c1)C1CC1 (stereo not drawn)	.	.	-	.	.	.	.	.
Cc1ccc(NS(=O)(=O)c2c(C)[nH]c(C)c2C(=O)N2CCCCC2)cc1Cl	-	-	-	-	-	-	.	.
O=c1ncn(-c2ccc(F)cc2)c2ncccc12	-	-	-	-	-	-	.	.
CCCCCCCNC(=O)C1(CC2CC(c3ccc(Cl)cc3)=NO2)CCN(C(=O)CCCCCBr)CC1 (stereo not drawn)	-	-	-	-	-	-	.	.
COc1ccc(CNC(=O)c2sc(=O)n(Cc3ccc(-c4ccccc4)cc3)c2C)cc1OC	.	.	-	-	.	.	.	.
O=C(Sc1cccc2cccnc12)c1ccc(F)cc1	.	.	-	.	.	.	.	.
CC(C)CCn1c(=O)c2ccccc2n2c(=S)[nH]nc12	-	-	-	-	-	-	.	.
CC(C)C[C@@H]1COc2cc(F)ccc2S(=O)(=O)N1	.	.	-	.	.	.	.	.
C[C@]12Cc3ccccc3C1CC1=N[C@@H](c3ccc(C(F)(F)F)cc3)O[C@@]13C[C@@H]2C(=O)N3C1CCN(Cc2ccccc2)CC1 (stereo partly drawn)	.	.	-	.	.	.	.	.
O=S(=O)(CCN(CCS(=O)(=O)C(F)(F)F)CC1CCCO1)C(F)(F)F (stereo not drawn)	-	-	-	-	-	-	.	.
Cc1nc(-c2nc(CC(=O)NNC(=O)c3ccc(Cl)cc3)cs2)cs1	-	-	-	-	47	-	-	-
CC[C@@H](C)[C@@H]1CN([C@@H](C)CN2CCC[C@H]2CN2C(N)=NC[C@H]2CC(C)C)C(=N)N1CCc1ccc(Cl)c(Cl)c1	-	-	-	-	84	-	.	.	GRK2 CP2=-;FAM quench CP2=-
O=c1cc[nH]c2ccc(OC(F)(F)F)cc12	-	-	-	-	86	-	-	-
Cc1cc(Br)ccc1SCC(=O)OCC(=O)NCc1ccco1	-	-	-	-	52.0	-	-	-
COCCCNC(=O)C[C@H]1C[C@@]2(C(=O)OC)C(=C[C@H](C(C)(C)C)O[C@@H]2C)N(CCc2ccc(OC)c(OC)c2)C1=O	.	.	-	.	.	.	.	.
CCCCCCn1c(CN2CCCCC2CC)nc2c1c(=O)n(C)c(=O)n2C (stereo not drawn)	-	-	-	-	-	-	-	-
